Source: the RNAGym collection of RNA variant scans (doi:10.1002/anie.201605470)

B1: Osa-1-4 twister ribozyme (parent)
chain: CCGCCUAACACUGCCAAUGCCGGUCCCAAGCCCGGAUAAAAGUGGAGGGGGCGG

Variants of: B1
Experiment: self-cleavage, relative activity (ratio to wild type); higher = more cleavage; co-transcriptional
Summary of the method: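 A DNA template was synthesised for a 54-nucleotide twister ribozyme from Oryza sativa, with 97 % wild-type base and 1 % of each other base at each of the 48 positions downstream of the cleavage site. The ribozyme cleaved itself co-transcriptionally during 2 h of in vitro transcription at 37 °C. Reverse transcription with a template-switching oligonucleotide, PCR amplification and deep sequencing followed, and cleavage status came from reads with or without upstream sequence. Relative activity is the fraction cleaved normalised to wild type.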

Row | Variant | self-cleavage
1 | CCGCCUAACACAGCCGAUGCCGGUCCCAAGCCCGGAUAAAAGUGGAGGGGGCGG [A16G U12A] | 0.97
2 | CCGCCUAACACGGCCGAUGCCGGUCCCAAGCCCGGAUAAAAGUGGAGGGGGCGG [A16G U12G] | 0.55
3 | CCGCCUAACACCGCCGAUGCCGGUCCCAAGCCCGGAUAAAAGUGGAGGGGGCGG [A16G U12C] | 0.53
4 | CCGCCUAACACUGCCGAUGCCGGUCCCAAGCCCGGAUAAAAGUGGAGAGGGCGG [A16G G48A] | 0.18
5 | CCGCCUAACACUGCCGAUGCCGGUCCCAAGCCCGGAUAAAAGUGGAGCGGGCGG [A16G G48C] | 0.15
6 | CCGCCUAACACUGCCGAUGCCGGUCCCAAGCCCGGAUAAAAGUGGAGUGGGCGG [A16G G48U] | 0.1
7 | CCGCCUAACACUGCCUAUGCCGGUCCCAAGCCCGGAUAUAAGUGGAGGGGGCGG [A16U A39U] | 0.87
8 | CCGCCUAACACUGCCUAUGCCGGUCCCAAGCCCGGAUAGAAGUGGAGGGGGCGG [A16U A39G] | 0.4
9 | CCGCCUAACACUGCCUAUGCCGGUCCCAAGCCCGGAUACAAGUGGAGGGGGCGG [A16U A39C] | 0.93
10 | CCGCCUAACACUGCCGAUGCCGGUCCCAAGCCCUGAUAAAAGUGGAGGGGGCGG [A16G G34U] | 0.82
11 | CCGCCUAACACUGCCGAUGCCGGUCCCAAGCCCCGAUAAAAGUGGAGGGGGCGG [A16G G34C] | 0.74
12 | CCGCCUAACACUGCCGAUGCCGGUCCCAAGCCCAGAUAAAAGUGGAGGGGGCGG [A16G G34A] | 0.84
13 | CCGCCUAACACUGCCUAUGCCGGUCCCAAGCCCGGAUAAAAGUGGAGGGGGCGG [A16U] | 0.97
14 | CCGCCUAACACUGCCGAUGCCGGUCCCAAGCCCGCAUAAAAGUGGAGGGGGCGG [A16G G35C] | 0.8
15 | CCGCCUAACACUGCCGAUGCCGGUCCCAAGCCCGAAUAAAAGUGGAGGGGGCGG [A16G G35A] | 0.87
16 | CCGCCUAACACUGCCGAUGCCGGUCCCAAGCCCGUAUAAAAGUGGAGGGGGCGG [A16G G35U] | 0.93
17 | CCGCCUAACACUGCCGAUGCCGGUCCCAACCCCGGAUAAAAGUGGAGGGGGCGG [A16G G30C] | 0.05
18 | CCGCCUAACACUGCCGAUGCCGGUCCCAAACCCGGAUAAAAGUGGAGGGGGCGG [A16G G30A] | 0.04
19 | CCGCCUAACACUGCCGAUGCCGGUCCCAAUCCCGGAUAAAAGUGGAGGGGGCGG [A16G G30U] | 0.04
20 | CCGCCUGACACUGCCUAUGCCGGUCCCAAGCCCGGAUAAAAGUGGAGGGGGCGG [A16U A7G] | 0.27
21 | CCGCCUCACACUGCCUAUGCCGGUCCCAAGCCCGGAUAAAAGUGGAGGGGGCGG [A16U A7C] | 0.04
22 | CCGCCUUACACUGCCUAUGCCGGUCCCAAGCCCGGAUAAAAGUGGAGGGGGCGG [A16U A7U] | 0.06
23 | CCGCCUAACACUGCCGAUGCCGGGCCCAAGCCCGGAUAAAAGUGGAGGGGGCGG [A16G U24G] | 0.04
24 | CCGCCUAACACUGCCGAUGCCGGCCCCAAGCCCGGAUAAAAGUGGAGGGGGCGG [A16G U24C] | 0.58
25 | CCGCCUAACACUGCCGAUGCCGGACCCAAGCCCGGAUAAAAGUGGAGGGGGCGG [A16G U24A] | 0.48

Row | Variant | self-cleavage
26 | CCGCCUAACACUGCCGAUGCCGGUCCCAAGCCCGGAGAAAAGUGGAGGGGGCGG [A16G U37G] | 1.02
27 | CCGCCUAACACUGCCGAUGCCGGUCCCAAGCCCGGAAAAAAGUGGAGGGGGCGG [A16G U37A] | 0.87
28 | CCGCCUAACACUGCCGAUGCCGGUCCCAAGCCCGGACAAAAGUGGAGGGGGCGG [A16G U37C] | 1.03
29 | CCGCCUAACACUGCCGAUCCCGGUCCCAAGCCCGGAUAAAAGUGGAGGGGGCGG [A16G G19C] | 0.4
30 | CCGCCUAACACUGCCGAUACCGGUCCCAAGCCCGGAUAAAAGUGGAGGGGGCGG [A16G G19A] | 0.98
31 | CCGCCUAACACUGCCGAUUCCGGUCCCAAGCCCGGAUAAAAGUGGAGGGGGCGG [A16G G19U] | 0.57
32 | CCGCCUAACACUGCCGAUGCCGGUCCCAAGCCCGGAUAAAAGUGCAGGGGGCGG [A16G G45C] | 0.08
33 | CCGCCUAACACUGCCGAUGCCGGUCCCAAGCCCGGAUAAAAGUGAAGGGGGCGG [A16G G45A] | 0.55
34 | CCGCCUAACACUGCCGAUGCCGGUCCCAAGCCCGGAUAAAAGUGUAGGGGGCGG [A16G G45U] | 0.19
35 | CCGCCUAACACUGCCUCUGCCGGUCCCAAGCCCGGAUAAAAGUGGAGGGGGCGG [A16U A17C] | 0.94
36 | CCGCCUAACACUGCCUUUGCCGGUCCCAAGCCCGGAUAAAAGUGGAGGGGGCGG [A16U A17U] | 1.01
37 | CCGCCUAACACUGCCUGUGCCGGUCCCAAGCCCGGAUAAAAGUGGAGGGGGCGG [A16U A17G] | 0.96
38 | CCGCCUAACACUGCCUAUGCCGGUCCCAAGCCCGGUUAAAAGUGGAGGGGGCGG [A16U A36U] | 1.01
39 | CCGCCUAACACUGCCUAUGCCGGUCCCAAGCCCGGCUAAAAGUGGAGGGGGCGG [A16U A36C] | 0.6
40 | CCGCCUAACACUGCCUAUGCCGGUCCCAAGCCCGGGUAAAAGUGGAGGGGGCGG [A16U A36G] | 0.97
41 | CCGCCUAACACUGCCGAUGCCGGUCCCAAGCCCGGAUAAAAGUGGACGGGGCGG [A16G G47C] | 0.2
42 | CCGCCUAACACUGCCGAUGCCGGUCCCAAGCCCGGAUAAAAGUGGAAGGGGCGG [A16G G47A] | 0.6
43 | CCGCCUAACACUGCCGAUGCCGGUCCCAAGCCCGGAUAAAAGUGGAUGGGGCGG [A16G G47U] | 0.49
44 | CCGCCUAGCACUGCCUAUGCCGGUCCCAAGCCCGGAUAAAAGUGGAGGGGGCGG [A16U A8G] | 0.62
45 | CCGCCUAUCACUGCCUAUGCCGGUCCCAAGCCCGGAUAAAAGUGGAGGGGGCGG [A16U A8U] | 0.35
46 | CCGCCUACCACUGCCUAUGCCGGUCCCAAGCCCGGAUAAAAGUGGAGGGGGCGG [A16U A8C] | 0.06
47 | CCGCCUAACACUGCCUAUGCCGGUCCCAGGCCCGGAUAAAAGUGGAGGGGGCGG [A16U A29G] | 0.18
48 | CCGCCUAACACUGCCUAUGCCGGUCCCACGCCCGGAUAAAAGUGGAGGGGGCGG [A16U A29C] | 0.04
49 | CCGCCUAACACUGCCUAUGCCGGUCCCAUGCCCGGAUAAAAGUGGAGGGGGCGG [A16U A29U] | 0.11
